Data taken from ChEMBL document CHEMBL1124035, “1-Amino-substituted 4-methyl-5H-pyrido[4,3-b]indoles (gamma-carbolines) as tricyclic analogues of ellipticines: a new class of antineoplastic agents” (1988).
Activity calls are given as the source filed them. The rule behind the calls is not given here.

How the values were obtained:
Calf thymus DNA = assay: Apparent DNA affinity constant; format: nucleic-acid assay; conditions: Bos taurus
Summary of the method: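 Apparent DNA affinity constant was measured by competition with ethidium bromide. Buffer was 20 mM Na2HPO4/NaH2PO4, 0.1 M NaCl, 1 mM EDTA, pH 7.4, with calf thymus DNA at 10 μg/mL. Values are given in 10^6 M⁻¹.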

Mus musculus [1] = assay: Antitumor activity against P388 leukemia in mice at a dose of 20 mg/kg administered intraperitoneally for 5 days; format: functional; conditions: route intraperitoneal
Summary of the method: (§1)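 CDF1 hybrid male or female mice, 10 per group, were inoculated ip with 10^6 viable P388 cells on day 0. Drugs in distilled water were given ip (0.1 mL/10 g body weight) daily D1-5. Vehicle, 5-fluorouracil and BD 84 were given the same way. T/C = median survival day of treated / controls × 100; T/C > 128% was significant; cures counted at D60.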

Mus musculus [2] = assay: Antitumor activity against P388 leukemia in mice at a dose of 10 mg/kg administered intraperitoneally for 5 days; format: functional; summary of the method: as §1
L1210 = assay: Ability to reduce the cell count to 50% in L1210 culture cells; format: functional; conditions: Mus musculus, read-out: ID50 (the source's name)
Summary of the method: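 L1210 cells in exponential growth in RPMI 1640 with 2 mM glutamine, penicillin/streptomycin and 10% FCS, 37 °C, 5% CO2. Drugs dissolved in distilled water were added to cells at 0.8 × 10^5 cells/mL for 48 h, then cells were counted. ID50 is the concentration halving cell proliferation versus controls, from regression of dose-response data; mean of two independent experiments.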

Mus musculus [3] = assay: Antitumor activity against P388 leukemia in mice at a dose of 5 mg/kg administered intraperitoneally for 5 days; format: functional
Summary of the method: (§2)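 CDF1 hybrid male or female mice, 10 per group, were inoculated ip on day 0 with 10^6 viable P388 leukemia cells. Drug in distilled water was given ip (0.1 mL/10 g body weight) daily on days 1-5, with vehicle, 5-fluorouracil and BD 84 controls given the same way. T/C = median survival of treated/controls × 100; T/C > 128% counted as significant.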

Mus musculus [4] = assay: Antitumor activity against P388 leukemia in mice at a dose of 40 mg/kg administered intraperitoneally for 5 days; Nontoxic at this dose; format: functional; conditions: route intraperitoneal; summary of the method: as §2
Mus musculus [5] = assay: Antitumor activity against P388 leukemia in mice at a dose of 40 mg/kg administered intraperitoneally for 5 days; format: functional; conditions: route intraperitoneal; summary of the method: as §2
Mus musculus [6] = assay: Antitumor activity against P388 leukemia in mice at a dose of 80 mg/kg administered intraperitoneally for 5 days; format: functional, organism-based; design: dose 80 mg/kg; summary of the method: as §2
Mus musculus [7] = assay: Antitumor activity against P388 leukemia in mice at a dose of 50 mg/kg administered intraperitoneally for 5 days; Non toxic at this dose; format: functional; conditions: route intraperitoneal; summary of the method: as §2
Mus musculus [8] = assay: Antitumor activity against P388 leukemia in mice at a dose of 50 mg/kg administered intraperitoneally for 5 days; […]; format: functional; conditions: route intraperitoneal; summary of the method: as §2
Mus musculus [9] = assay: Antitumor activity against P388 leukemia in mice at a dose of 40 mg/kg administered intraperitoneally; format: functional, organism-based; design: dose 40 mg/kg
Mus musculus [10] = assay: Antitumor activity against P388 leukemia in mice at a dose of 50 mg/kg administered intraperitoneally for 5 days; format: functional, organism-based; design: dose 50 mg/kg; summary of the method: as §2

| SMILES | K aff (Calf thymus DNA) | IC50 (L1210) | T/C (Mus musculus [1]) | T/C (Mus musculus [2]; route intraperitoneal) | T/C (Mus musculus [3]; route intraperitoneal) | further results |
| --- | --- | --- | --- | --- | --- | --- |
| CCN(CC)CCNc1ncc(C)c2c1c1cc(O)ccc1n2C | 110000 M⁻¹ | 150 nM | 182% | 153% | 142% | T/C (Mus musculus [4]): 137% |
| CCN(CC)CCNc1ncc(C)c2c1c1cc(OC)ccc1n2C | 80000 M⁻¹ | 1200 nM | – | – | – | – |
| CCN(CC)CC(O)CNc1ncc(C)c2c1c1cc(O)ccc1n2C (stereo unspecified) | 230000 M⁻¹ | 60 nM | – | – | – | T/C (Mus musculus [2]): Toxic; T/C (Mus musculus [3]): inactive |
| Cc1cnc(NCC(C)CN(C)C)c2c3cc(O)ccc3n(C)c12 (stereo unspecified) | 140000 M⁻¹ | 10 nM | – | – | – | – |
| CCN(CC)CCCNc1[nH]cc(C)c2nc3ccccc3c1-2.O=C(O)/C=C\C(=O)O.O=C(O)/C=C\C(=O)O | 150000 M⁻¹ | 220 nM | – | 130% | – | T/C (Mus musculus [8]): 175% |
| Cc1cnc(NCCCN2CCCC2)c2c3cc(O)ccc3n(C)c12 | 370000 M⁻¹ | 50 nM | – | – | – | – |

Continued, in another order:

| K aff (Calf thymus DNA) | IC50 (L1210) | SMILES | T/C (Mus musculus [1]) | T/C (Mus musculus [2]; route intraperitoneal) | T/C (Mus musculus [3]; route intraperitoneal) | further results |
| --- | --- | --- | --- | --- | --- | --- |
| 250000 M⁻¹ | 100 nM | CCN(CC)CCCNc1ncc(C)c2c1c1cc(OC)ccc1n2C | 125% | 115% | 107% | T/C (Mus musculus [5]): 115%; T/C (Mus musculus [6]): Toxic |
| 50000 M⁻¹ | 1140 nM | Cc1c[nH]c(NCCNCCO)c2c3ccccc3nc1-2 | – | 109% | – | T/C (Mus musculus [7]): 100% |
| 220000 M⁻¹ | 1200 nM | CCNCCCNc1[nH]cc(C)c2nc3ccc(OC)cc3c1-2 | 107% | 119% | 119% | T/C (Mus musculus [9]): Toxic |
| 130000 M⁻¹ | 160 nM | Cc1c[nH]c(NCCCN(C)C)c2c3ccccc3nc1-2 | – | 129% | – | T/C (Mus musculus [10]): Toxic |
